Results reported in ChEMBL document CHEMBL1153265, “Quinolines as a novel structural class of potent and selective PDE4 inhibitors: optimisation for oral administration” (Bioorg Med Chem Lett, 2009).
In brackets after ≈: the same amount, converted by molar mass. Each block holds one molecule with its values, some of them ahead of it.

What was measured:
[1] = biological target: 3',5'-cyclic-AMP phosphodiesterase 4B (Homo sapiens, UniProt Q07343); test: Inhibition of human recombinant PDE4B by scintillation proximity assay
3',5'-cyclic-AMP phosphodiesterase 4B, sequence (Q07343 whole entry): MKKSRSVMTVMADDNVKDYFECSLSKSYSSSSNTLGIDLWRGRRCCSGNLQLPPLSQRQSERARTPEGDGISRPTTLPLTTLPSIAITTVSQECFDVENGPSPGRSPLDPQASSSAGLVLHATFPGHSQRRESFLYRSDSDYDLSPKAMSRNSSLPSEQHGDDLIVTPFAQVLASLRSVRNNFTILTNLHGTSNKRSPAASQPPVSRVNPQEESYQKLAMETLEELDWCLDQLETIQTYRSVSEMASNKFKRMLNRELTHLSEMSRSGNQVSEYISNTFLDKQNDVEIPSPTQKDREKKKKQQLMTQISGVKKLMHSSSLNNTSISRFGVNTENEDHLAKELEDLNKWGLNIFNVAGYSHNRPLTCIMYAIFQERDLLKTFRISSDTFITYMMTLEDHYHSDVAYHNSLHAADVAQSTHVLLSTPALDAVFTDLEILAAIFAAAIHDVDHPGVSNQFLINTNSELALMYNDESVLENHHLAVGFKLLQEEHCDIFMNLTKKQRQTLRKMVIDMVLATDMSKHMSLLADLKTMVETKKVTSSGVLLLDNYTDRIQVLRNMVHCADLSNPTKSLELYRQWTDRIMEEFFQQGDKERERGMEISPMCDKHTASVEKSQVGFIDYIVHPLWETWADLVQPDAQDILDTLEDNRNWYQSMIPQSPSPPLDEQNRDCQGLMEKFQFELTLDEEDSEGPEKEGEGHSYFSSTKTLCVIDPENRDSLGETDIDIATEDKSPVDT

Blood = test: Inhibition of LPS-induced TNFalpha production in human whole blood; assay type: functional, tissue-based
[2] = AUC in Sprague-Dawley CD rat at 1 mg/kg, po; assay type: ADME, organism-based; parameters: dose 1 mg/kg, route oral; details: plasma
Procedure, shortened: (§1)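 Male CD Sprague rats, each compound given intravenously and orally at 1 mg/kg. Pharmacokinetic parameters derived from both routes.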

[3] = Half life in Sprague-Dawley CD rat at 1 mg/kg, iv and 1 mg/kg, po; assay type: ADME, organism-based; details: in vivo; procedure, shortened: as §1
[4] = Solubility of the compound; assay type: physicochemical
[5] = Clearance in Sprague-Dawley CD rat at 1 mg/kg, iv and 1 mg/kg, po; assay type: ADME, organism-based; details: in vivo; procedure, shortened: as §1
[6] = Oral bioavailability in Sprague-Dawley CD rat at 1 mg/kg; assay type: ADME, organism-based; details: in vivo; procedure, shortened: as §1
[7] = Selectivity for human recombinant PDE4B over PDE1
[8] = Selectivity for human recombinant PDE4B over PDE6
[9] = Selectivity for human recombinant PDE4B over PDE7
[10] = Selectivity for human recombinant PDE4B over PDE2
[11] = Selectivity for human recombinant PDE4B over bovine aorta PDE3; assay type: tissue-based
Procedure, shortened: (§2)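 Catalytic activity of human recombinant PDE4B, PDE3 purified from bovine aorta and human recombinant PDE5 was measured by scintillation proximity assay in 96-well format. Selectivity compares inhibition of PDE4B with inhibition of the other enzyme.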

Homo sapiens = organism: Homo sapiens; test: Selectivity for human recombinant PDE4B over human recombinant PDE5; procedure, shortened: as §2

SMILES: COc1cccc(Nc2c(C#N)cnc3ccc(S(C)(=O)=O)cc23)c1
IC50 [1]: 501 nM

SMILES: CS(=O)(=O)c1ccc2ncc(C(N)=O)c(N)c2c1
IC50 [1]: > 31600 nM

SMILES: COc1cc(Nc2c(C(N)=O)cnc3c(F)cc(S(C)(=O)=O)cc23)ccc1F
IC50 (Blood): 15.8 nM

SMILES: COc1cc(Nc2c(C(N)=O)cnc3c(Cl)cc(S(C)(=O)=O)cc23)ccc1F
IC50 (Blood): 7.94 nM
AUC [2]: 16 ng·h/mL

SMILES: COc1cccc(Nc2c(-c3nnc(C)o3)cnc3ccc(S(C)(=O)=O)cc23)c1
IC50 [1]: 20000 nM

SMILES: CS(=O)(=O)c1ccc2ncc(C(N)=O)c(Sc3cccc(Cl)c3)c2c1
IC50 [1]: 20000 nM

SMILES: COc1cccc(Nc2c(C(N)=O)cnc3ccc(S(=O)(=O)c4ccccc4)cc23)c1
IC50 [1]: 1.58 nM

SMILES: COc1cc(Nc2c(C(N)=O)cnc3c(C)cc(S(C)(=O)=O)cc23)ccc1F
half-life [3]: 1.6 h
fold change (FC) [7]: > 100
IC50 (Blood): 7.94 nM
IC50 [1]: 0.316 nM
AUC [2]: 770 ng·h/mL
solubility [4]: 5 µg/mL (≈ 12.4 µM)
fold change (FC) [8]: > 100
clearance [5]: 16 mL/min/kg
bioavailability [6]: 82%
fold change (FC) [9]: > 100
fold change (FC) [10]: > 100

SMILES: COc1cccc(Nc2cc(C(N)=O)nc3ccc(S(C)(=O)=O)cc23)c1
IC50 [1]: 7940 nM

SMILES: CNC(=O)c1cnc2ccc(S(C)(=O)=O)cc2c1Nc1cccc(OC)c1
IC50 [1]: 3160 nM

SMILES: O=C(Nc1c(Cl)cncc1Cl)c1ccc(OC(F)F)c(OCC2CC2)c1 [ROFLUMILAST]
fold change (FC) [11]: > 300
fold change (FC) (Homo sapiens): > 300
IC50 (Blood): 20 nM

SMILES: COc1cccc(Nc2c(-c3nc(C)no3)cnc3ccc(S(C)(=O)=O)cc23)c1
IC50 [1]: 15800 nM

SMILES: COc1cccc(Nc2c(CN)cnc3ccc(S(=O)(=O)c4ccccc4)cc23)c1
IC50 [1]: 251 nM

SMILES: CS(=O)(=O)c1ccc2ncc(C(N)=O)c(Oc3cccc(Cl)c3)c2c1
IC50 [1]: 3160 nM

SMILES: CN(c1cccc(Cl)c1)c1c(C(N)=O)cnc2ccc(S(C)(=O)=O)cc12
IC50 [1]: 1000 nM

SMILES: COc1cc(Nc2c(C(N)=O)cnc3c(OC)cc(S(C)(=O)=O)cc23)ccc1F
IC50 (Blood): 251 nM
IC50 [1]: 5.01 nM
AUC [2]: 81 ng·h/mL

SMILES: COc1cccc(Nc2c(C(=O)O)cnc3ccc(S(=O)(=O)c4ccccc4)cc23)c1
IC50 [1]: 12600 nM

SMILES: CS(=O)(=O)c1ccc2ncc(C(N)=O)c(Nc3cccc4c3CCO4)c2c1
half-life [3]: 1.7 h
IC50 (Blood): 25.1 nM
IC50 [1]: 2.51 nM
solubility [4]: 43 µg/mL (≈ 112 µM)
clearance [5]: 38 mL/min/kg
bioavailability [6]: 38%

SMILES: CCc1cc(S(C)(=O)=O)cc2c(Nc3ccc(F)c(OC)c3)c(C(N)=O)cnc12
IC50 (Blood): 12.6 nM

SMILES: Cc1cc(S(C)(=O)=O)cc2c(Nc3cccc(C#N)c3)c(C(N)=O)cnc12
half-life [3]: 2.3 h
fold change (FC) [7]: > 100
IC50 (Blood): 25.1 nM
solubility [4]: 18 µg/mL (≈ 47.3 µM)
fold change (FC) [8]: > 100
clearance [5]: 19 mL/min/kg
bioavailability [6]: 27%
fold change (FC) [9]: > 100
fold change (FC) [10]: > 100

SMILES: CS(=O)(=O)c1ccc2ncc(C(N)=O)c(NC3CCOCC3)c2c1
IC50 [1]: > 31600 nM

Further lines, with some results ahead:

half-life [3]: 1.9 h
IC50 (Blood): 158 nM
IC50 [1]: 31.6 nM
AUC [2]: 530 ng·h/mL
solubility [4]: 4 µg/mL (≈ 10.3 µM)
clearance [5]: 21 mL/min/kg
bioavailability [6]: 65%
SMILES: COc1cc(Nc2c(C(N)=O)cnc3ccc(S(C)(=O)=O)cc23)ccc1F

IC50 (Blood): 251 nM
IC50 [1]: 15.8 nM
solubility [4]: 2 µg/mL (≈ 5.32 µM)
SMILES: CS(=O)(=O)c1ccc2ncc(C(N)=O)c(Nc3cccc(Cl)c3)c2c1

half-life [3]: 1.1 h
solubility [4]: 5 µg/mL (≈ 13.5 µM)
clearance [5]: 10 mL/min/kg
bioavailability [6]: 10%
SMILES: COc1cccc(Nc2c(C(N)=O)cnc3ccc(S(C)(=O)=O)cc23)c1

half-life [3]: 2 h
IC50 (Blood): 251 nM
IC50 [1]: 6.31 nM
solubility [4]: 12 µg/mL (≈ 30.5 µM)
clearance [5]: 13 mL/min/kg
bioavailability [6]: 47%
SMILES: CS(=O)(=O)c1ccc2ncc(C(N)=O)c(Nc3cccc(Cl)c3F)c2c1

IC50 (Blood): 1260 nM
IC50 [1]: 79.4 nM
SMILES: CS(=O)(=O)c1ccc2ncc(C(N)=O)c(Nc3cccc(CN)c3)c2c1

IC50 (Blood): 2000 nM
IC50 [1]: 100 nM
SMILES: CS(=O)(=O)c1ccc2ncc(C(N)=O)c(Nc3cccnc3)c2c1

fold change (FC) (Homo sapiens): > 300
IC50 [1]: 100 nM
solubility [4]: 30 µg/mL (≈ 83.9 µM)
SMILES: CS(=O)(=O)c1ccc2ncc(C(N)=O)c(Nc3cccc(O)c3)c2c1
fold change (FC) [11]: > 300

half-life [3]: 0.9 h
IC50 (Blood): 316 nM
IC50 [1]: 20 nM
clearance [5]: 16 mL/min/kg
bioavailability [6]: 23%
SMILES: CS(=O)(=O)c1ccc2ncc(C(N)=O)c(Nc3cccc(C#N)c3)c2c1

IC50 [1]: 5010 nM
SMILES: CS(=O)(=O)c1ccc2ncc(C(N)=O)c(Nc3cccc(C(=O)O)c3)c2c1
